Experimental data reported in ChEMBL document CHEMBL3352384, “Synthesis and biological activity of new salicylanilide N,N-disubstituted carbamates and thiocarbamates” (Bioorg Med Chem, 2014).
Values after ≈ are worked out from the molar mass of the structure shown.

Columns and labels:
Mycobacterium avium [1] = assay: Antimycobacterial activity against Isoniazid, rifampicin, ofloxacin and ethambutol-resistant Mycobacterium avium 330/88 assessed as complete growth inhibition after 21 days; format: functional; conditions: 330/88, 504 h
In short: (§1)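 M. tuberculosis 331/88 (H37Rv) inoculum diluted 10-3, M. avium 330/88 diluted 10-5. MIC is the lowest concentration giving complete growth inhibition. Isoniazid and p-aminosalicylic acid as references. Quadruplicate, repeated twice.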

Mycobacterium kansasii [2] = assay: Antimycobacterial activity against Mycobacterium kansasii 235/80 assessed as complete growth inhibition after 7 days; format: functional; conditions: 235/80, 168 h
In short: (§2)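 Dilutions of M. kansasii inoculum were 10-4 for strain 235/80 and 10-5 for clinical isolate 6509/96. MIC was the lowest concentration giving complete growth inhibition, run in quadruplicate and repeated twice.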

Mycobacterium kansasii [3] = assay: Antimycobacterial activity against Mycobacterium kansasii 235/80 assessed as complete growth inhibition after 14 days; format: functional; conditions: 235/80, 336 h; in short: as §2
Mycobacterium kansasii [4] = assay: Antimycobacterial activity against Mycobacterium kansasii 235/80 assessed as complete growth inhibition after 21 days; format: functional; conditions: 235/80, 504 h; in short: as §2
Mycobacterium kansasii [5] = assay: Antimycobacterial activity against clinical isolate Mycobacterium kansasii 6509/96 assessed as complete growth inhibition after 7 days; format: functional; conditions: 6509/96, 168 h; in short: as §2
Mycobacterium kansasii [6] = assay: Antimycobacterial activity against clinical isolate Mycobacterium kansasii 6509/96 assessed as complete growth inhibition after 14 days; format: functional; conditions: 6509/96, 336 h; in short: as §2
Mycobacterium kansasii [7] = assay: Antimycobacterial activity against clinical isolate Mycobacterium kansasii 6509/96 assessed as complete growth inhibition after 21 days; format: functional; conditions: 6509/96, 504 h; in short: as §2
[8] = Inhibition of Mycobacterium tuberculosis H37Rv isocitrate lyase assessed as glyoxylate phenyl hydrazone formation at 10 uM
HepG2 = assay: Cytotoxicity against human HepG2 cells assessed as reduction in cell viability after 24 hrs by MTS assay; format: cell-based; conditions: HepG2, 24 h
In short: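 HepG2 hepatocellular carcinoma cells (passage 3–4) were grown in Eagle's MEM with 10% FBS, 1% L-glutamine and non-essential amino acids. Compounds were added from DMSO at eight concentrations in triplicate, with 10% DMSO as the 0% viability control. Viability was read by tetrazolium salt reduction (CellTiter 96 AQueous One). IC50 is the concentration reducing viability to 50% of control.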

[9] = Selectivity index, ratio of IC50 for human HepG2 cells to MIC for atypical mycobacteria
In short: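 Selectivity index = HepG2 IC50 / MIC. HepG2 cells (passage 3–4) grown in Eagle's MEM with 10% FBS, L-glutamine and non-essential amino acids. Compounds added from DMSO, eight concentrations in triplicate, tetrazolium-reduction colorimetric read-out. IC50 is the concentration reducing viability to 50% of control; 10% DMSO as 0% viability.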

[10] = Selectivity index, ratio of IC50 for human HepG2 cells to MIC for Trichophyton mentagrophytes 445
[11] = Selectivity index, ratio of IC50 for human HepG2 cells to MIC for Mycobacterium tuberculosis H37Rv; format: toxicity, cell-based; conditions: read-out: Selectivity Index
In short: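 Selectivity index = HepG2 IC50 / MIC. HepG2 cells (passage 3–4) grown in Eagle's MEM with 10% FBS, L-glutamine and non-essential amino acids. Compounds added from DMSO, eight concentrations in triplicate, tetrazolium-reduction colorimetric read-out.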

[12] = test system: Mycobacterium tuberculosis; assay: Antimycobacterial activity against Mycobacterium tuberculosis H37Rv 331/88 assessed as complete growth inhibition after 14 days; format: functional; conditions: H37Rv 331/88, 336 h; in short: as §1
[13] = test system: Mycobacterium tuberculosis; assay: Antimycobacterial activity against Mycobacterium tuberculosis H37Rv 331/88 assessed as complete growth inhibition after 21 days; format: functional; conditions: H37Rv 331/88, 504 h; in short: as §1
Mycobacterium avium [14] = assay: Antimycobacterial activity against Isoniazid, rifampicin, ofloxacin and ethambutol-resistant Mycobacterium avium 330/88 assessed as complete growth inhibition after 14 days; format: functional; conditions: 330/88, 336 h; in short: as §1

| Structure (SMILES) | MIC (Mycobacterium avium [1]) [µM] | MIC (Mycobacterium kansasii [2]) [µM] | MIC (Mycobacterium kansasii [3]) [µM] | MIC (Mycobacterium kansasii [4]) [µM] | MIC (Mycobacterium kansasii [5]) [µM] | MIC (Mycobacterium kansasii [6]) [µM] | MIC (Mycobacterium kansasii [7]) [µM] | inhibition [8] [%] | IC50 (HepG2) [µM] | Selectivity Index [9] | Selectivity Index [10] | selectivity ratio [11] | MIC [12] [µM] | MIC [13] [µM] | MIC (Mycobacterium avium [14]) [µM] |
| --- | --- | --- | --- | --- | --- | --- | --- | --- | --- | --- | --- | --- | --- | --- | --- |
| O=C(Nc1ccc(Cl)cc1)c1cc(Cl)ccc1O | 16 (≈ 4.51 µg/mL) | 4 (≈ 1.13 µg/mL) | 8 (≈ 2.26 µg/mL) | 8 (≈ 2.26 µg/mL) | 4 (≈ 1.13 µg/mL) | 8 (≈ 2.26 µg/mL) | 8 (≈ 2.26 µg/mL) | 13 | 21.7 | 1.4 | 11.1 | 5.4 | 4 (≈ 1.13 µg/mL) | 4 (≈ 1.13 µg/mL) | 8 (≈ 2.26 µg/mL) |
| O=C(Nc1ccc(C(F)(F)F)cc1)c1cc(Cl)ccc1OC(=O)N(c1ccccc1)c1ccccc1 | 250 (≈ 128 µg/mL) | 125 (≈ 63.9 µg/mL) | 125 (≈ 63.9 µg/mL) | 125 (≈ 63.9 µg/mL) | 125 (≈ 63.9 µg/mL) | 125 (≈ 63.9 µg/mL) | 125 (≈ 63.9 µg/mL) | 21 | > 100 |  |  |  | 125 (≈ 63.9 µg/mL) | 125 (≈ 63.9 µg/mL) | 250 (≈ 128 µg/mL) |
| O=C(Nc1ccc(F)cc1)c1cc(Cl)ccc1OC(=O)N(c1ccccc1)c1ccccc1 | 250 (≈ 115 µg/mL) | 62.5 (≈ 28.8 µg/mL) | 62.5 (≈ 28.8 µg/mL) | 62.5 (≈ 28.8 µg/mL) | 125 (≈ 57.6 µg/mL) | 125 (≈ 57.6 µg/mL) | 125 (≈ 57.6 µg/mL) | 22 | > 100 |  |  |  | 250 (≈ 115 µg/mL) | 250 (≈ 115 µg/mL) | 250 (≈ 115 µg/mL) |
| CN(C(=O)Oc1ccc(Cl)cc1C(=O)Nc1ccc(F)cc1)c1ccccc1 | 250 (≈ 99.7 µg/mL) | 62.5 (≈ 24.9 µg/mL) | 125 (≈ 49.9 µg/mL) | 125 (≈ 49.9 µg/mL) | 62.5 (≈ 24.9 µg/mL) | 125 (≈ 49.9 µg/mL) | 125 (≈ 49.9 µg/mL) | 14 | 512 | <=8.2 |  | 8.2 | 32 (≈ 12.8 µg/mL) | 62.5 (≈ 24.9 µg/mL) | 250 (≈ 99.7 µg/mL) |
| O=C(Nc1ccc(Br)cc1)c1cc(Cl)ccc1O | 16 (≈ 5.23 µg/mL) | 4 (≈ 1.31 µg/mL) | 8 (≈ 2.61 µg/mL) | 8 (≈ 2.61 µg/mL) | 4 (≈ 1.31 µg/mL) | 8 (≈ 2.61 µg/mL) | 8 (≈ 2.61 µg/mL) | 13 | 15.7 | 1 | 16 | 3.9 | 4 (≈ 1.31 µg/mL) | 4 (≈ 1.31 µg/mL) | 8 (≈ 2.61 µg/mL) |
| O=C(Nc1ccc(Cl)cc1)c1cc(Cl)ccc1OC(=O)N(c1ccccc1)c1ccccc1 | 250 (≈ 119 µg/mL) | 32 (≈ 15.3 µg/mL) | 125 (≈ 59.7 µg/mL) | 125 (≈ 59.7 µg/mL) | 32 (≈ 15.3 µg/mL) | 62.5 (≈ 29.8 µg/mL) | 62.5 (≈ 29.8 µg/mL) | 20 | > 100 |  |  |  | 250 (≈ 119 µg/mL) | 250 (≈ 119 µg/mL) | 250 (≈ 119 µg/mL) |
| O=C(Nc1ccc(C(F)(F)F)cc1)c1cc(Cl)ccc1O | 8 (≈ 2.53 µg/mL) | 2 (≈ 0.631 µg/mL) | 4 (≈ 1.26 µg/mL) | 4 (≈ 1.26 µg/mL) | 2 (≈ 0.631 µg/mL) | 4 (≈ 1.26 µg/mL) | 4 (≈ 1.26 µg/mL) | 6 | 0.36 |  |  |  | 1 (≈ 0.316 µg/mL) | 2 (≈ 0.631 µg/mL) | 4 (≈ 1.26 µg/mL) |
| O=C(Nc1ccccc1)c1ccccc1OC(=O)N(c1ccccc1)c1ccccc1 | 62.5 (≈ 25.5 µg/mL) | 62.5 (≈ 25.5 µg/mL) | 125 (≈ 51.1 µg/mL) | 125 (≈ 51.1 µg/mL) | 125 (≈ 51.1 µg/mL) | 125 (≈ 51.1 µg/mL) | 125 (≈ 51.1 µg/mL) | 8 | 211 | 1.7 |  | 1.7 | 125 (≈ 51.1 µg/mL) | 125 (≈ 51.1 µg/mL) | 62.5 (≈ 25.5 µg/mL) |
| O=C(Nc1ccc(Br)cc1)c1cc(Cl)ccc1OC(=O)N(c1ccccc1)c1ccccc1 | 250 (≈ 130 µg/mL) | 32 (≈ 16.7 µg/mL) | 125 (≈ 65.2 µg/mL) | 125 (≈ 65.2 µg/mL) | 32 (≈ 16.7 µg/mL) | 62.5 (≈ 32.6 µg/mL) | 62.5 (≈ 32.6 µg/mL) | 19 | > 100 |  |  |  | 250 (≈ 130 µg/mL) | 250 (≈ 130 µg/mL) | 250 (≈ 130 µg/mL) |
| CN(C(=O)Oc1ccc(Cl)cc1C(=O)Nc1ccc(Cl)cc1)c1ccccc1 | 250 (≈ 104 µg/mL) | 62.5 (≈ 26 µg/mL) | 125 (≈ 51.9 µg/mL) | 125 (≈ 51.9 µg/mL) | 32 (≈ 13.3 µg/mL) | 62.5 (≈ 26 µg/mL) | 125 (≈ 51.9 µg/mL) | 17 | 289 | <=9 |  | 9 | 32 (≈ 13.3 µg/mL) | 32 (≈ 13.3 µg/mL) | 250 (≈ 104 µg/mL) |
